TWEAK-Fn14 inh: TWEAK-Fn14 signaling inhibition; TWEAK-stimulated Fn14 reporter cells, luciferase luminescence, 8 h; inhibition, % at 10 µM; 360,000 tested, 2% active; AID 1159606; in the data active = inhibition above about 50%
FN deposit inh: fibronectin deposition inhibition | inhibition, % at 12.6 µM | 350,000 tested, 0.086% active | AID 743247 | AH1F fibroblasts, Alexa488-fibronectin deposition fluorescence, overnight;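 active = mean inhibition across replicates of 30% or more, regardless of how many single replicates reach that level; inconclusive = mean under 30% yet at least half of replicates reach 30%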;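 note: positive control wells lacked labelled fibronectin entirely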
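Test system: AH1F fibroblast monolayer depositing Alexa488-labelled fibronectin into matrix. Input: 10000 cells per well. Technique: fluorescence, ex 485 nm, em 525 nm. Buffer or medium: DMEM plus 2% serum, read in PBS. Timing: 1 h cell adhesion before compound, then overnight fibronectin incubation. Compound: single dose, pinned. Read-out basis: inhibition from reduced deposited-fibronectin fluorescence.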
TROY signal inh: TROY signaling inhibition. Q293 LMP1-TROYcd NF-kB luciferase reporter, 4 h. inhibition, % at 10 µM. 360,000 tested, 0.98% active;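 active = compounds whose plate-normalised and pattern-corrected inhibition of the luciferase reporter signal at the single screening dose is 50% or more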
EWS-Fli block: inhibitors of EWS/Fli oncoprotein transcriptional activity. A673 NR0B1-luciferase reporter, viability-normalised. inhibition, % at 12.6 µM. 350,000 tested, 0.67% active;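 active = mean inhibition of at least 50% after viability correction, with every replicate also passing that limit; inconclusive = mean reaches 50% but only one of two replicates passes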;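 note: firefly luciferase signal divided by Alamar Blue viability fluorescence both relative to DMSO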
LGR2 inh: blocks bursicon-induced cAMP signaling via Drosophila LGR2; HEK293 LGR2, CRE-luciferase, bursicon-stimulated, 4 h; inhibition, % at 9.99 µM; 380,000 tested, 0.35% active;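 active = drop in luminescence signal, shown as inhibition above about 50% in the replicate tests, limit read from the data, passing the limit was not always enough; inconclusive = probably only some replicates passing the limit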;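 note: agonist challenge used bursicon conditioned medium at about half maximal strength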
XiGFP reactiv: activators of X-chromosome reactivation in mouse fibroblasts; XiGFP mouse fibroblasts, % GFP-positive cells imaging, 3 d; cells co-treated with 5-aza-dC sensitizer; scaled so ellipticine positive control = 100%; activation, % at 7.58 µM; 360,000 tested, 0.055% active;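 active = mean normalized replicate activation at least 10% and every replicate at or above 10%; inconclusive = only one of the two criteria met; inactive = mean below 10% and not all replicates reach 10%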;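 note: 0% = median of on-plate neutral control wells and 100% = ellipticine 6 µM median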
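System: SV40-immortalized XiGFP fibroblast cells, line 68-5-11 / Incubation: 3-day compound exposure, then 15 min fixation at room temperature / Compound: single concentration per compound, delivered by pin transfer / Buffer or medium: DMEM plus 5-aza-dC sensitizer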
* marks the source's active call; other numbers are inactive results. Shown are actives, neighbours in structure and some others; about 2.3% of the full set was active somewhere.

How did CC(C)=CCc1cc([C@@H]2COc3c(ccc4c3C=CC(C)(C)O4)C2)c(O)cc1O do in these assays?
TWEAK-Fn14 inh: 63.4*; TROY signal inh: 10.1; EWS-Fli block: 11.7; LGR2 inh: 14.4

What do the screens show for `Cn1nc2c3cc(F)ccc3n(Cc3ccc(F)cc3)cc-2c1=O`?
TWEAK-Fn14 inh: 13.3; FN deposit inh: 10.1; TROY signal inh: -20.8; EWS-Fli block: 4.2; LGR2 inh: -11.8; XiGFP reactiv: 0.0

How did C/C=C/c1ccc2c(c1)[C@H]1[C@H](CCN1C(=O)Cc1cccnc1)[C@@H](CO)N2C do in these assays?
FN deposit inh: 2.3; EWS-Fli block: -13.9; LGR2 inh: -22.9; XiGFP reactiv: 0.4

What do the screens show for `OC[C@@H]1[C@@H](c2ccc(Cl)cc2)C(c2cccc(Cl)c2)=NN1c1ccccc1`?
TWEAK-Fn14 inh: 62.1*; FN deposit inh: 3.3; TROY signal inh: -0.1; EWS-Fli block: -3.1; LGR2 inh: -3.9; XiGFP reactiv: 0.1

What do the screens show for `COc1ccc(OC)c(NC(=O)CSc2ncnc3c2cnn3-c2ccccc2Cl)c1`?
TWEAK-Fn14 inh: 74.0*; TROY signal inh: 40.5

Results for O=C(CSC(=S)N1CCCCC1)c1ccccc1 ?
TWEAK-Fn14 inh: 72.1*; TROY signal inh: 50.1*; EWS-Fli block: 63.8*; LGR2 inh: 67.3*; XiGFP reactiv: 0.0

What do the screens show for `O=C(N/N=C/c1ccccc1Cl)c1n[nH]c2c1CCCC2`?
TWEAK-Fn14 inh: 96.8*; FN deposit inh: 1.1; TROY signal inh: 74.3*; EWS-Fli block: 14.5; LGR2 inh: 71.5*; XiGFP reactiv: 0.0

How did O=C(Oc1c(Cl)cc(Cl)c2cccnc12)c1cccs1 do in these assays?
TWEAK-Fn14 inh: 108.6*; TROY signal inh: 14.5

What do the screens show for `CO[C@@H]1CN(C)C(=O)c2ccc(NC(=O)c3ccc4c(c3)OCO4)cc2OC[C@H](C)N(CC2CC2)C[C@H]1C`?
FN deposit inh: 2.9; EWS-Fli block: -5.7; LGR2 inh: -1.2; XiGFP reactiv: -0.1

What do the screens show for `COc1ccc(C(=S)N2CCOCC2)cc1OC(=O)c1ccc([N+](=O)[O-])cc1[N+](=O)[O-]`?
TWEAK-Fn14 inh: 99.9*; FN deposit inh: -1.4; TROY signal inh: 43.7; EWS-Fli block: 23.5; LGR2 inh: 2.0; XiGFP reactiv: 0.2

Results for COc1ccc2nc3oc(C(=O)NC4CCN(Cc5ccccc5)CC4)cc3cc2c1 ?
TWEAK-Fn14 inh: 53.5*; TROY signal inh: -14.8

How did COC(=O)c1cn(CC(=O)NCc2ccco2)c2ccccc12 do in these assays?
TWEAK-Fn14 inh: -5.8; FN deposit inh: 31.4*; TROY signal inh: -21.8

Results for OC(CNC1CCCc2ccccc21)COc1c(Cl)cccc1Cl (stereo unspecified) ?
TWEAK-Fn14 inh: -5.5; FN deposit inh: 42.0*; TROY signal inh: -14.3; EWS-Fli block: 14.6; XiGFP reactiv: 0.0

How did Cc1ccc(S(=O)(=O)N(C)C[C@@H]2OCCCC[C@H](C)Oc3ccc(NS(C)(=O)=O)cc3C(=O)N([C@H](C)CO)C[C@H]2C)cc1 do in these assays?
FN deposit inh: -8.8; EWS-Fli block: -9.8; LGR2 inh: -7.9; XiGFP reactiv: 0.1

How did COc1ccc(NC(=O)Nc2ccc3c(c2)CC(=O)N([C@H](C)CO)C[C@H](C)[C@@H](CN(C)S(=O)(=O)c2ccc(F)cc2)O3)cc1 do in these assays?
FN deposit inh: -1.5; EWS-Fli block: 0.0; LGR2 inh: -4.7; XiGFP reactiv: 14.7*

Results for COc1ccc(Cl)cc1-c1cc(C(=O)Nc2ccc(C)c(NS(C)(=O)=O)c2)[nH]n1 ?
TWEAK-Fn14 inh: 72.3*; FN deposit inh: 7.3; TROY signal inh: 52.9*; EWS-Fli block: 12.7; LGR2 inh: 15.6; XiGFP reactiv: 0.0

How did Oc1ccc(Nc2nc(-c3ccc4ccccc4c3)cs2)cc1 do in these assays?
TWEAK-Fn14 inh: 75.9*; TROY signal inh: 8.9

What do the screens show for `Cn1c(Sc2ccc(Cl)cc2)c(C=O)c2ccccc21`?
TWEAK-Fn14 inh: 80.1*; TROY signal inh: 55.0*

Results for O=C(NNc1nc2ccccc2s1)Nc1ccc(F)cc1 ?
TWEAK-Fn14 inh: 64.6*; FN deposit inh: -16.0; TROY signal inh: 44.7; EWS-Fli block: -83.2; LGR2 inh: -81.9; XiGFP reactiv: -0.1

How did CCOC(=O)c1c2c(n(Cc3ccccc3)c1C)C(=O)C(=O)c1ccccc1-2 do in these assays?
TWEAK-Fn14 inh: 104.5*; FN deposit inh: 30.0*; TROY signal inh: 64.9*; EWS-Fli block: 68.9*; LGR2 inh: 103.9*; XiGFP reactiv: 1.6

Results for Cc1ccc(S(=O)(=O)N2C[C@H]3n4c(=O)ccc(=O)n4C[C@H](OC(=O)NCc4ccccc4)[C@@]3(O)C2)cc1 ?
TWEAK-Fn14 inh: -2.3; FN deposit inh: -6.4; TROY signal inh: -6.1; EWS-Fli block: -10.5; LGR2 inh: 31.0; XiGFP reactiv: 0.1

What do the screens show for `COc1ccc(S(=O)(=O)Nc2ccc3c(c2)C(=O)N([C@@H](C)CO)C[C@@H](C)[C@@H](CN(C)Cc2ccc(C(=O)Nc4ccccc4N)cc2)O3)cc1`?
EWS-Fli block: 49.3; LGR2 inh: 12.5; XiGFP reactiv: -0.1

Results for CCN1/C(=C/C=C/C=C/C=C/c2sc3ccccc3[n+]2CC)Sc2ccccc21 ?
TWEAK-Fn14 inh: -0.6; FN deposit inh: -11.4; TROY signal inh: -1.0; EWS-Fli block: 22.5; LGR2 inh: -2.1; XiGFP reactiv: 0.2

Results for CC(=O)Oc1cccc(Nc2ncnc3ccccc23)c1 ?
TWEAK-Fn14 inh: 5.6; FN deposit inh: 2.9; TROY signal inh: -4.5; EWS-Fli block: -48.1; LGR2 inh: -19.0; XiGFP reactiv: 0.3

How did CCO[C@@H]1OC(C(=O)N2CCN(Cc3ccc4c(c3)OCO4)CC2)=C[C@H](c2ccccc2)[C@H]1CCCO do in these assays?
EWS-Fli block: 1.9

How did COc1ccc2cc3c(N)nn(C(=O)c4cccc(F)c4)c3nc2c1 do in these assays?
TWEAK-Fn14 inh: 14.3; FN deposit inh: 4.0; TROY signal inh: 15.3; EWS-Fli block: -22.3; LGR2 inh: 13.0; XiGFP reactiv: 0.1

How did CC(C)(C)OC(=O)NCc1ccc(NC(=O)c2nc[nH]c2C(=O)NCCCNC(=O)c2[nH]cnc2C(=O)Nc2ccc(CNC(=O)OC(C)(C)C)cc2)cc1 do in these assays?
TWEAK-Fn14 inh: 73.4*; TROY signal inh: 18.6

Results for CCN1/C(=C/c2ccc3cc(C)ccc3[n+]2CC)Sc2cc(C)c(C)cc21 ?
TWEAK-Fn14 inh: 45.3; FN deposit inh: -2.7; TROY signal inh: 29.4; EWS-Fli block: 72.7*; LGR2 inh: 13.7; XiGFP reactiv: 162.1*

Results for CCCCNC(=O)O[C@@H]1C[C@H]2CCCC(=O)N3CC[C@@H](C1)[C@@H]23 ?
TWEAK-Fn14 inh: -0.5; FN deposit inh: -4.9; TROY signal inh: -16.8; EWS-Fli block: -5.1; LGR2 inh: -3.7; XiGFP reactiv: 0.0

Results for CS(=O)(=O)Nc1ccc2c(c1)[C@H]1C[C@@H](CC(=O)NC3CCCCC3)O[C@H](CO)[C@H]1O2 ?
FN deposit inh: 11.7; EWS-Fli block: 1.2; LGR2 inh: 5.2; XiGFP reactiv: 0.4

Results for CNC[C@@H]1Oc2ncc(Br)cc2C(=O)N([C@H](C)CO)C[C@@H]1C ?
EWS-Fli block: -12.1; LGR2 inh: 4.8; XiGFP reactiv: 0.5

Screening data as filed in PubChem BioAssay.
